Assay [1] relates to Human immunodeficiency virus 1. Put plainly: Antiviral activity against HIV1 3B infected in HeLa P4/R5 cells assessed as reduction of viral infection incubated for 2 hrs followed by incubated in drug-free medium for 46 hrs by single round infection beta-galactosidase reporter gene assay. The note with it: Human immunodeficiency virus 1, 3B. The assay is classed as functional, organism-based. A digest of the protocol: (§1)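 P4R5 MAGI cells (CD4 and coreceptors, HIV-1 LTR–β-galactosidase reporter) seeded at 1.2 × 10^4 cells/well ~18 h before infection; exposed 2 h at 37 °C to cell-free X4 IIIB or R5 BaL virus with or without compound, washed, cultured 46 h more; β-galactosidase chemiluminescent read-out. Infection reduction relative to untreated; EC50 by regression; triplicate wells; dextran sulfate control.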
A general note: In a reporter assay the amount or activity of a reporter protein is the signal.

In assay [2] the test system is Human immunodeficiency virus 1. Kind of assay: Antiviral activity against HIV1 BaL infected in HeLa P4/R5 cells assessed as reduction of viral infection incubated for 2 hrs followed by incubated in drug-free medium for 46 hrs by single round infection beta-galactosidase reporter gene assay. It is filed as functional, organism-based. The note with it: Human immunodeficiency virus 1, BaL. A digest of the protocol:
as §1

Another assay concerns HeLa. Put plainly: Cytotoxicity against human HeLa P4/R5 cells after 48 hrs by MTT assay. The assay is classed as cell-based. The note with it: read-out: EC50 (the source's name). A digest of the protocol:
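Same P4R5 MAGI cell design as the infection assay but without virus; viability read by MTT tetrazolium reduction; each concentration tested in triplicate wells.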
In general terms: Tetrazolium assays rely on reduction of a dye to a coloured formazan, in cell work by metabolically active cells.

In assay [3] the test system is Human immunodeficiency virus 1. Put plainly: Antiviral activity against wild type HIV1 clade B 94US3393IN clinical isolate infected in PHA-P-stimulated human PBMC assessed as reverse transcriptase activity incubated for 6 hrs followed by incubated in drug-free medium for 6 days by multiround infection assay. The assay is classed as functional, organism-based. The note with it: Human immunodeficiency virus 1, clade B 94US3393IN.

Assay [4] deals with Human immunodeficiency virus 1. Put plainly: Antiviral activity against wild type HIV1 clade C 98USMSC5016 clinical isolate infected in PHA-P-stimulated human PBMC assessed as reverse transcriptase activity incubated for 6 hrs followed by incubated in drug-free medium for 6 days by multiround infection assay. The assay is classed as functional, organism-based. The note with it: Human immunodeficiency virus 1, clade C 98USMSC5016.

In assay [5] the test system is Human immunodeficiency virus 1. Put plainly: Antiviral activity against NNRTI-resistant HIV1 clade B A-17 clinical isolate infected in PHA-P-stimulated human PBMC assessed as reverse transcriptase activity incubated for 6 hrs followed by incubated in drug-free medium for 6 days by multiround infection assay. The assay is classed as functional, organism-based. The note with it: Human immunodeficiency virus 1, clade B A-17.

In assay [6] the test system is Human immunodeficiency virus 1. Put plainly: Antiviral activity against multidrug-resistant HIV1 clade B 4775-5 clinical isolate infected in PHA-P-stimulated human PBMC assessed as reverse transcriptase activity incubated for 6 hrs followed by incubated in drug-free medium for 6 days by multiround infection assay. The note with it: Human immunodeficiency virus 1, clade B 4775-5. The assay is classed as functional, organism-based.

The test system of assay [7] is Human immunodeficiency virus 1. Put plainly: Ratio of zidovudine EC50 to compound EC50 for HIV1 3B infected in HeLa P4/R5 cells. It is filed as functional.
For assay [8], the system named is Human immunodeficiency virus 1. Put plainly: Ratio of zidovudine EC50 to compound EC50 for HIV1 BaL infected in HeLa P4/R5 cells. The assay is classed as functional.
Assay [9] concerns Human immunodeficiency virus 1. Kind of assay: Ratio of lamivudine EC50 to compound EC50 for HIV1 3B infected in HeLa P4/R5 cells. It is filed as functional.
Assay [10] has as its system Human immunodeficiency virus 1. Kind of assay: Ratio of lamivudine EC50 to compound EC50 for HIV1 BaL infected in HeLa P4/R5 cells. The assay is classed as functional.

Molecules are shown by their SMILES. Bounds are passed on as bounds.

For `CCCCCCCCCCCCCC(=O)NCCCC[C@H](NC(=O)[C@H](CCC(=O)OC[C@H]1O[C@@H](n2cc(C)c(=O)[nH]c2=O)C[C@@H]1F)NC(=O)CCCCCCCCCCCCC)C(=O)O`, the EC50 in [1] is 26.8 µM; in assay [2], 29.1 µM. For the same molecule, the CC50 in the assay on HeLa is more than 108 µM.
Regarding `CCCCCCCCCCCCCC(=O)NCCCC[C@H](NC(=O)CCNC(=O)[C@H](CCC(=O)OC[C@H]1O[C@@H](n2cc(C)c(=O)[nH]c2=O)C[C@@H]1F)NC(C)=O)C(=O)O`, the 50% effective concentration (EC50) in [1] is 10.6 µM; in [2] it was 6.9 µM. Moreover, the CC50 in the assay on HeLa was more than 121 µM.
As to `CCCCCCCCCCCCCC(=O)OC[C@H](NC(C)=O)C(=O)NCCC(=O)N[C@@H](CCC(=O)OC[C@H]1O[C@@H](n2cc(C)c(=O)[nH]c2=O)C[C@@H]1F)C(=O)NCC(=O)O`, the EC50 in assay [1] was found to be 11.1 µM; in assay [2] it was 6.9 µM. In addition, in the assay with HeLa, the CC50 is more than 119 µM.
Consider `CCCCCCCCCCCCCC(=O)OC[C@H](NC(C)=O)C(=O)NCCC(=O)N[C@@H](CCC(=O)OC[C@H]1O[C@@H](n2cc(C)c(=O)[nH]c2=O)C[C@@H]1N=[N+]=[N-])C(=O)NCC(=O)O`, for which the EC50 in assay [1] was 63.1 µM; in assay [2], 86.4 µM. In addition, the CC50 in the assay on HeLa was more than 116 µM.
As for `CCCCCCCCCCCCCC(=O)N[C@@H](CCC(=O)OC[C@H]1O[C@@H](n2cc(C)c(=O)[nH]c2=O)C[C@@H]1F)C(=O)OC[C@H]1O[C@@H](n2cc(C)c(=O)[nH]c2=O)C[C@@H]1N=[N+]=[N-]`, the EC50 in [1] was determined as 2.4 µM; in assay [2], 3.6 µM. For the same molecule, the CC50 with HeLa is more than 120 µM.
As to `CC(=O)N[C@@H](CCC(=O)OC[C@H]1O[C@@H](n2cc(C)c(=O)[nH]c2=O)C[C@@H]1F)C(=O)OC[C@H]1O[C@@H](n2cc(C)c(=O)[nH]c2=O)C[C@@H]1N=[N+]=[N-]`, the 50% effective concentration (EC50) in assay [1] was found to be 13.5 µM; in [2], 13.1 µM. The CC50 in the assay on HeLa was more than 151 µM.
For `CCCCCCCCCCCCCC(=O)N[C@@H](CCC(=O)OC[C@H]1O[C@@H](n2cc(C)c(=O)[nH]c2=O)C[C@@H]1F)C(=O)OC[C@@H]1O[C@H](n2ccc(N)nc2=O)CS1` the same measures were 2 µM, 2.7 µM and more than 126 µM.
Regarding `CC(=O)N[C@@H](CCC(=O)OC[C@H]1O[C@@H](n2cc(C)c(=O)[nH]c2=O)C[C@@H]1F)C(=O)OC[C@@H]1O[C@H](n2ccc(N)nc2=O)CS1`, the EC50 in assay [1] was 17 µM; in assay [2], 12.3 µM. For the same molecule, in the assay with HeLa, the CC50 is more than 160 µM.
Regarding `CCCCCCCCCCCCCC(=O)N[C@@H](CCC(=O)OC[C@H]1O[C@@H](n2cc(C)c(=O)[nH]c2=O)C[C@@H]1N=[N+]=[N-])C(=O)OC[C@@H]1O[C@H](n2ccc(N)nc2=O)CS1`, the EC50 was found to be 6 µM in [1] and 6.5 µM in assay [2]. In the assay with HeLa, the CC50 is more than 122 µM.
For `CC(=O)N[C@@H](CCC(=O)OC[C@H]1O[C@@H](n2cc(C)c(=O)[nH]c2=O)C[C@@H]1N=[N+]=[N-])C(=O)OC[C@@H]1O[C@H](n2ccc(N)nc2=O)CS1`, the EC50 in assay [1] worked out at 12 µM; in assay [2], 13.4 µM. In the assay with HeLa, the CC50 was more than 154 µM.
For `Cc1cn([C@H]2C[C@H](N=[N+]=[N-])[C@@H](COC(=O)CC[C@H](NC(=O)CCC(=O)OC[C@H]3O[C@@H](n4cc(C)c(=O)[nH]c4=O)C[C@@H]3F)C(=O)OC[C@@H]3O[C@H](n4ccc(N)nc4=O)CS3)O2)c(=O)[nH]c1=O`, the EC50 in assay [1] is 0.9 µM; in assay [2] it was 1.4 µM. Further, the CC50 in the assay with HeLa is more than 107 µM. Further, the IC50 in assay [3] stood at 0.0267 µM; in [4] it was 0.0227 µM; in assay [5], 0.0129 µM; in [6], 0.0059 µM. For the same molecule, the IC90 came out at 0.161 µM in [3], 0.0845 µM in assay [4], 0.0283 µM in [5] and 0.046 µM in assay [6]. Moreover, the Ratio EC50 in [7] turned out to be 12; in assay [8], 10; in [9], 36; in assay [10] it was 8.
For the molecule `CCCCCCCCCCCCCC(=O)N[C@@H](CCC(=O)O)C(=O)OC[C@H]1O[C@@H](n2cc(C)c(=O)[nH]c2=O)C[C@@H]1F`, the EC50 in assay [1] was 6.3 µM; in [2] it was 7.7 µM. In addition, in the assay on HeLa, the CC50 is more than 51 µM.
In the case of `CCCCCCCCCCCCCC(=O)N[C@@H](CCC(=O)OC[C@@H]1O[C@H](n2ccc(N)nc2=O)CS1)C(=O)OC[C@H]1O[C@@H](n2cc(C)c(=O)[nH]c2=O)C[C@@H]1F`, the EC50 in assay [1] turned out to be 0.6 µM; in [2], 0.3 µM. Also, the CC50 in the assay on HeLa was more than 38 µM.
For `CCCCCCCCCCCCCC(=O)N[C@@H](CCC(=O)OC[C@@H]1O[C@H](n2cc(F)c(N)nc2=O)CS1)C(=O)OC[C@H]1O[C@@H](n2cc(C)c(=O)[nH]c2=O)C[C@@H]1F`, the results for the concentration giving a half-maximal response (EC50) in assay [1] and in [2] were 0.4 µM and 0.1 µM, respectively. In the assay on HeLa, the CC50 is more than 37 µM.
Turning to `Cc1cn([C@H]2C[C@H](F)[C@@H](CO)O2)c(=O)[nH]c1=O` [ALOVUDINE], the results for the EC50 in assay [1] and in assay [2] were 0.8 µM and 0.4 µM, respectively. Also, the IC50 came to 0.002 µM in [3], 0.002 µM in assay [4], 0.026 µM in assay [5] and 0.107 µM in assay [6]. Besides, the IC90 in [3] is 0.0204 µM; in assay [4], 0.0123 µM; in assay [5] it was 0.0872 µM; in assay [6], 1.06 µM.
As to `Nc1nc(=O)n([C@@H]2CS[C@H](CO)O2)cc1F` [EMTRICITABINE], the EC50 came out at 2 µM in assay [1] and 0.8 µM in assay [2].
Regarding `Nc1ccn([C@@H]2CS[C@H](CO)O2)c(=O)n1` [LAMIVUDINE], the EC50 in [1] is 32.7 µM; in [2], 11.3 µM.
`Cc1cn([C@H]2C[C@H](N=[N+]=[N-])[C@@H](CO)O2)c(=O)[nH]c1=O` [ZIDOVUDINE]: the EC50 in [1] amounted to 10.8 µM; in assay [2], 14.2 µM. Also, the 90% effect concentration (IC90) was 0.0213 µM in [3], 0.0342 µM in [4], 0.152 µM in assay [5] and 10.7 µM in assay [6].

In general, EC50 refers to the concentration giving half of the maximal effect. What is called IC50 is the concentration needed to halve the response being measured. Usually IC90 stands for the concentration needed for an effect of 90%.

The record behind these values is ChEMBL document CHEMBL2034836, “Synthesis and anti-HIV activities of glutamate and peptide conjugates of nucleoside reverse transcriptase inhibitors” (J Med Chem, 2012).
